Test results taken from ChEMBL document CHEMBL1152606, “Thienylhalomethylketones: Irreversible glycogen synthase kinase 3 inhibitors as useful pharmacological tools” (Bioorg Med Chem, 2009).
Calls of active or inactive are those of the source. The rule behind the calls is not given here.

Legend:
[1] = organism: Rattus norvegicus; test: Displacement of [3H]AMPA from AMPA receptor in rat cerebral cortex at 10 uM; assay type: tissue-based
[2] = organism: Bos taurus; test: Inhibition of bovine thymus p56LCK at 10 uM by liquid scintillation counting in presence of [33gammaP]ATP
How it was run: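 p56lck from bovine thymus; [γ33-P]ATP with polyGT (0.5 mg/mL) substrate; staurosporine reference; liquid scintillation read-out; compounds tested at 10 µM.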

[3] = biological target: Tyrosine-protein kinase ABL1 (Mus musculus) (UniProt P00520); test: Inhibition of mouse recombinant Abl expressed in Escherichia coli at 10 uM by fluorescence polarization
[4] = biological target: D(3) dopamine receptor (Homo sapiens) (UniProt P35462); test: Displacement of [3H]spiperone from human recombinant dopamine D3 receptor expressed in CHO cells at 10 uM; assay type: cell-based
Chain of D(3) dopamine receptor (Homo sapiens) (P35462 whole entry): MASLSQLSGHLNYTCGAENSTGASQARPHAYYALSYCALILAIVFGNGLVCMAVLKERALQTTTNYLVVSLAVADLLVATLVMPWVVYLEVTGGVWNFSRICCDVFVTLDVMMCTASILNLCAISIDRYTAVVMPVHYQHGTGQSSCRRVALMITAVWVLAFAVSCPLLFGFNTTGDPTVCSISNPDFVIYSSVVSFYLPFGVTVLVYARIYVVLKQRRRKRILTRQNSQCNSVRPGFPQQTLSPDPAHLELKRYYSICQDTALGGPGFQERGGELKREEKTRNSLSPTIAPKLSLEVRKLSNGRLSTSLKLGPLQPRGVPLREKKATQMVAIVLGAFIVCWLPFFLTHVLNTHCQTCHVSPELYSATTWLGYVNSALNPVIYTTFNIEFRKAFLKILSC
How it was run: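 Human recombinant D3 receptor from CHO cells; [3H]spiperone 0.3 nM as ligand; (+)-buctaclamol reference compound.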

[5] = biological target: Dual specificity mitogen-activated protein kinase kinase 1 (Oryctolagus cuniculus) (UniProt P29678); test: Inhibition of rabbit recombinant MEK1 expressed in Escherichia coli at 10 uM by liquid scintillation counting in presence of [33gammaP]ATP
Chain of Dual specificity mitogen-activated protein kinase kinase 1 (Oryctolagus cuniculus) (P29678 whole entry): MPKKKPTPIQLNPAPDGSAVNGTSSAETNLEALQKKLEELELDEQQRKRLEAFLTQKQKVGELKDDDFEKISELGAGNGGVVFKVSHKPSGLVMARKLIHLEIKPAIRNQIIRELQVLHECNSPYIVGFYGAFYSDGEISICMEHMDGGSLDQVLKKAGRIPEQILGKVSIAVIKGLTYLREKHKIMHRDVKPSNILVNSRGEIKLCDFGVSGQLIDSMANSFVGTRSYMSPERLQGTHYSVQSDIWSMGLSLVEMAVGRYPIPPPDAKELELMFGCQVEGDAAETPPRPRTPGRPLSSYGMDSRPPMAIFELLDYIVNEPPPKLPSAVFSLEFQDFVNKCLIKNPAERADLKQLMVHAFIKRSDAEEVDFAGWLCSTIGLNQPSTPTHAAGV
How it was run: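 Rabbit recombinant MEK1 from E. coli; ATP plus unactivated MAP kinase (0.01 mg/mL) as substrate; staurosporine reference; liquid scintillation detection; 10 µM.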

[6] = biological target: T1, Alpha-2A adrenergic receptor (Rattus norvegicus) (UniProt P22909); test: Displacement of [3H]RX821002 from alpha2 adrenoceptor in rat cerebral cortex at 10 uM; assay type: tissue-based
T1 sequence (whole entry): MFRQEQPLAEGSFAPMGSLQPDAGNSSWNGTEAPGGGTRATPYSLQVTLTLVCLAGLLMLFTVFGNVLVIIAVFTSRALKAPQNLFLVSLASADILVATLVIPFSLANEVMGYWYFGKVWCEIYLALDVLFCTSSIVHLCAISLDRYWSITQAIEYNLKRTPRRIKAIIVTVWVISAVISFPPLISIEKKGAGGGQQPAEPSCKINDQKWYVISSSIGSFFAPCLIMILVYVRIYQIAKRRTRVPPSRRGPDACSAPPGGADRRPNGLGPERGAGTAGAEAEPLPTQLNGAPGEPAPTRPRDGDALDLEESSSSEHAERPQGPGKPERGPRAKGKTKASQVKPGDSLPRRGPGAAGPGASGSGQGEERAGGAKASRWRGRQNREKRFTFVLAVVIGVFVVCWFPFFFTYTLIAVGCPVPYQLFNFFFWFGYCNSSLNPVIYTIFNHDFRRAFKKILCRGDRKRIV
How it was run: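 Rat cerebral cortex source; [3H]RX 821002 ligand at 0.5 nM; yohimbine as reference compound; non-selective alpha-2 site.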

[7] = biological target: Proto-oncogene tyrosine-protein kinase Src (Homo sapiens) (UniProt P12931); test: Inhibition of Src at 10 uM
Chain of Proto-oncogene tyrosine-protein kinase Src (Homo sapiens) (P12931 2-536 limits assumed): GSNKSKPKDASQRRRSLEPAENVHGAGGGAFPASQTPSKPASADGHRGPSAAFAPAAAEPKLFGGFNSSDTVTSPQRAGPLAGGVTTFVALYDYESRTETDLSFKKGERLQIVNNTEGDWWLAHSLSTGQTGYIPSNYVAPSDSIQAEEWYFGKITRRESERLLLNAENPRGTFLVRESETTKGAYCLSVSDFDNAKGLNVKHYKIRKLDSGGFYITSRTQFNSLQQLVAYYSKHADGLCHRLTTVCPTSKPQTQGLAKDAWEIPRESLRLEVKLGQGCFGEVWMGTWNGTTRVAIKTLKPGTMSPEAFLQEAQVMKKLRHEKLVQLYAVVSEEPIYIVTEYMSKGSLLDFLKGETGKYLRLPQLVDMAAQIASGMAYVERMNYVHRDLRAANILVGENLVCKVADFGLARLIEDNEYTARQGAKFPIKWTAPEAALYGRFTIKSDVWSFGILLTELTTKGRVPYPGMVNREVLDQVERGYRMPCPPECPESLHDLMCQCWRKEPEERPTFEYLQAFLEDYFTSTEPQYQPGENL

[8] = organism: Rattus norvegicus; test: Displacement of [3H]cystisine from alpha-BGTX sensitive nicotinic acetylcholine receptor in rat cerebral cortex; assay type: tissue-based; parameters: concentration or dose not given beside the values; settings: concentration not given here
[9] = tested on: 5-HT (non-selective) serotonin receptor (Rattus norvegicus); test: Inhibition of [3H]serotonine binding to non-selective 5-HT serotoninergic receptor in rat cerebral cortex at 10 uM
[10] = organism: Rattus norvegicus; test: Displacement of [3H]cystisine from alpha-BGTX insensitive nicotinic acetylcholine receptor in rat cerebral cortex at 10 uM; assay type: tissue-based
[11] = organism: Rattus norvegicus; test: Inhibition of rat recombinant MAPK at 10 uM by liquid scintillation counting in presence of [33gammaP]ATP
How it was run: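 Rat recombinant ERK42 MAP kinase expressed in E. coli; [γ33-P]ATP with MBP (0.5 mg/mL); staurosporine reference; liquid scintillation read-out; 10 µM compound.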

[12] = biological target: Insulin receptor (Homo sapiens) (UniProt P06213); test: Inhibition of human recombinant IR at 10 uM by liquid scintillation counting in presence of [33gammaP]ATP
Chain of Insulin receptor (Homo sapiens) (P06213 28-758 limits assumed): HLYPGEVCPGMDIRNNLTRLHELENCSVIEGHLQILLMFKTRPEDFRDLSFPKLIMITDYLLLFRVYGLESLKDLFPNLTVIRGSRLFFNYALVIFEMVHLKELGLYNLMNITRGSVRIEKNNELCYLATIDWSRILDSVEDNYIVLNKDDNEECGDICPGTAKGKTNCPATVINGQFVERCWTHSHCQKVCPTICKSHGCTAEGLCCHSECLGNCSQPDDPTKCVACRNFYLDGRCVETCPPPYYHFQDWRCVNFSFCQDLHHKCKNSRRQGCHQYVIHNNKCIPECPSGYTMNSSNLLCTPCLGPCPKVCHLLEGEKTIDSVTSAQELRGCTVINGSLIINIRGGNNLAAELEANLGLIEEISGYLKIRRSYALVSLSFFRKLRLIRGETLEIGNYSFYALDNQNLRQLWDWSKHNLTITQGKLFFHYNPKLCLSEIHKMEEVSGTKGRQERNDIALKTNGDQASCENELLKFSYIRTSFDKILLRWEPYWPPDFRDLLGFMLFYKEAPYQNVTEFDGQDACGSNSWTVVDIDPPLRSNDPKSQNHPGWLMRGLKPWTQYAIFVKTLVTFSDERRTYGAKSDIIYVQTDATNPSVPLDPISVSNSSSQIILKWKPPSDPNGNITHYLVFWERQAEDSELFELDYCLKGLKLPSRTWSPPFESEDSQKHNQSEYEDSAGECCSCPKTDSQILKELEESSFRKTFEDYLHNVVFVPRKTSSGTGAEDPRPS
Chain of Insulin receptor (Homo sapiens) (P06213 763-1382 limits assumed): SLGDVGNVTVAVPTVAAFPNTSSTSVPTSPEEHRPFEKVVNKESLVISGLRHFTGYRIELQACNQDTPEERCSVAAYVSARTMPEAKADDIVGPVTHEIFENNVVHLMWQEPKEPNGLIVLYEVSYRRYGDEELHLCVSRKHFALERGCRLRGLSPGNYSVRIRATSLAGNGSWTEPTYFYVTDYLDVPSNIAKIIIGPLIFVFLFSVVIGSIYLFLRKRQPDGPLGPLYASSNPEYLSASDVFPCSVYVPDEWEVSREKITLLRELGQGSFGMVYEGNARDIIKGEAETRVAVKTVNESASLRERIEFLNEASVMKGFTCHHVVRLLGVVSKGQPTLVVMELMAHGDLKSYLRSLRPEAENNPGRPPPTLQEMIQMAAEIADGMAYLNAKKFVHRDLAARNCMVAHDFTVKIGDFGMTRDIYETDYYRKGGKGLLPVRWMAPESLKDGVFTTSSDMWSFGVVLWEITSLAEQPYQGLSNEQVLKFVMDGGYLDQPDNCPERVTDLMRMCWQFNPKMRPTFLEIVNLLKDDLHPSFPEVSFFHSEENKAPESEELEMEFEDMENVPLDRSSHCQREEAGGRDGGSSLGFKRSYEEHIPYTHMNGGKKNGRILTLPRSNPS
How it was run: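 Human recombinant insulin receptor kinase; [γ33-P]ATP plus poly GT (0.03 mg/mL); staurosporine reference; liquid scintillation detection; 10 µM compound.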

[13] = biological target: Glutamate NMDA receptor (Rattus norvegicus) (UniProt P35439+Q00959+Q00960+Q00961+Q62645+Q8VHN2+Q9R1M7); test: Displacement of [3H]CGP39653 from NMDA receptor in rat cerebral cortex at 10 uM; assay type: tissue-based
[14] = organism: Rattus norvegicus; test: Inhibition of rat CAM2 at 10 uM by liquid scintillation counting in presence of [33gammaP]ATP
How it was run: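 CaM kinase II from rat brain; [γ33-P]ATP plus autocamtide-2 (5 µM); staurosporine reference; labelled autocamtide-2 counted by liquid scintillation; compounds at 10 µM.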

[15] = biological target: Epidermal growth factor receptor (Homo sapiens) (UniProt P00533); test: Inhibition of EGFR in human A431 at 10 uM by liquid scintillation counting in presence of [33gammaP]ATP
Chain of Epidermal growth factor receptor (Homo sapiens) (P00533 whole entry): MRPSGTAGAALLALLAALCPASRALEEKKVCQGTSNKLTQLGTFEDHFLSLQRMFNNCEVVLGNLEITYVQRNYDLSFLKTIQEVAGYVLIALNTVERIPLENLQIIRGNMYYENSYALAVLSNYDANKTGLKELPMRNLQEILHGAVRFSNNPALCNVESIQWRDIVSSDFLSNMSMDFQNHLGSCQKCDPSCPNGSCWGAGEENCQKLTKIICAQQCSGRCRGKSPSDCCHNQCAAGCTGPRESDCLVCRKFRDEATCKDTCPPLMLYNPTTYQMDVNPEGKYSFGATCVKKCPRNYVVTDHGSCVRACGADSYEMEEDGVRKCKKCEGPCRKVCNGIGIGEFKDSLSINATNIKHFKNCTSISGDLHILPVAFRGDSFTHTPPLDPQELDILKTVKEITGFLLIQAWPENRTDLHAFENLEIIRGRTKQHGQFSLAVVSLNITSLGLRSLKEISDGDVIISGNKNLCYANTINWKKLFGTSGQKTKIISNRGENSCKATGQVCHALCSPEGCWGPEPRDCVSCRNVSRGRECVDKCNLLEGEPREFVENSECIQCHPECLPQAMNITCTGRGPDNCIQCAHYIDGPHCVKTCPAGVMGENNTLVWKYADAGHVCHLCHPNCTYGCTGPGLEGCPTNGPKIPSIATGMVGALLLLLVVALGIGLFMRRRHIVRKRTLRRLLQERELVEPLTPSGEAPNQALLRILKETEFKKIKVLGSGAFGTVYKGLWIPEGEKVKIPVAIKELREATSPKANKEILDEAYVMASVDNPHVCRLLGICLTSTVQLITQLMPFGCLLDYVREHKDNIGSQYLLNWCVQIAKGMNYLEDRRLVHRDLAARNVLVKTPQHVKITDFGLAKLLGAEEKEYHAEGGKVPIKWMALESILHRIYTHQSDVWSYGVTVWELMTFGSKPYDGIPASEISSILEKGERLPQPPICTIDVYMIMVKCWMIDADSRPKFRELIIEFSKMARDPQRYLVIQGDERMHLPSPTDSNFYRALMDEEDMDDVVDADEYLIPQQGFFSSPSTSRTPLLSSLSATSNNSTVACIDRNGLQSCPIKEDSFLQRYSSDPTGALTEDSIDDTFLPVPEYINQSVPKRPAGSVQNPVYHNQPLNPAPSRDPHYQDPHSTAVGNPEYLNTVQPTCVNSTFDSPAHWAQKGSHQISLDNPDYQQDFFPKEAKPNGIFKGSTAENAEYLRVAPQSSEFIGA
How it was run: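 EGFR kinase from A-431 cells; substrate [γ33-P]ATP plus poly GAT (0.48 mg/mL); PD 153035 reference; product measured by liquid scintillation; compounds at 10 µM.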

[16] = Displacement of [3H]QNB from muscarinic receptor at 10 uM
[17] = biological target: D(2) dopamine receptor (Homo sapiens) (UniProt P14416); test: Displacement of [3H]spiperone from human recombinant dopamine D2 receptor expressed in CHO cells at 10 uM; assay type: cell-based
Chain of D(2) dopamine receptor (Homo sapiens) (P14416 whole entry): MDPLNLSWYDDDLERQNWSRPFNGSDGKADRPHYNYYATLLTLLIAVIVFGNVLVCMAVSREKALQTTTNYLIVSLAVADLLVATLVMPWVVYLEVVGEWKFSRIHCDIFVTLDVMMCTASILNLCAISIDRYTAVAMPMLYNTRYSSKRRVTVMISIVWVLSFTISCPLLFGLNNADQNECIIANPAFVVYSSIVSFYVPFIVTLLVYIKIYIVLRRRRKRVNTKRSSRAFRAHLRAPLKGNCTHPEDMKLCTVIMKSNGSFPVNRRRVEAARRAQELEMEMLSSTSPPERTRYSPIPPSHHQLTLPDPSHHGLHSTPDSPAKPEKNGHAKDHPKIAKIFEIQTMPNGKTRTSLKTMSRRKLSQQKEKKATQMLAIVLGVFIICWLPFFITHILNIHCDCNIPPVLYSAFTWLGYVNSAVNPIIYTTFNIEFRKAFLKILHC
How it was run: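 Human recombinant D2 receptor expressed in CHO cells; [3H]spiperone ligand at 0.3 nM; (+)-buctaclamol as reference compound.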

[18] = biological target: Glycogen synthase kinase-3 beta (Mus musculus) (UniProt Q9WV60); test: Inhibition of GSK-3-beta-mediated tau phosphorylation in mouse granule cerebellar neurons cells after 16 hrs by Western blot
Chain of Glycogen synthase kinase-3 beta (Mus musculus) (Q9WV60 whole entry, looked up): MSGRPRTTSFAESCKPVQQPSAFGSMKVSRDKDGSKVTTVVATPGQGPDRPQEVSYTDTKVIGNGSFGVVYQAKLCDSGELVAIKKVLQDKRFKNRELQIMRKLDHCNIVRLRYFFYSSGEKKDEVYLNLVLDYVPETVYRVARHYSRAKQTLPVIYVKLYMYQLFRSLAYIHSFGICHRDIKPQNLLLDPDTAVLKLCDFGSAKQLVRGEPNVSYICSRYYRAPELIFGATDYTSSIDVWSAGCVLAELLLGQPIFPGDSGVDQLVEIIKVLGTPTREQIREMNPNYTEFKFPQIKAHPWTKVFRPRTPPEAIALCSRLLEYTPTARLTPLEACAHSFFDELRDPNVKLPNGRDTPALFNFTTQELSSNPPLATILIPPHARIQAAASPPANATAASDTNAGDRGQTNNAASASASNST
How it was run: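 Cerebellar granule neurons from P6 mice, plated on poly-L-lysine and grown 48 h in serum-free neurobasal/B-27 with 12.5 mM KCl; compounds 0.5–25 µM; LiCl 10 mM positive control with excess myo-inositol; lysates blotted with PHF-1 and Tau-1, normalised to β-actin, densitometry; mean of three experiments, control = 100 r.u.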

[19] = biological target: Glycogen synthase kinase-3 beta (Homo sapiens, UniProt P49841); test: Inhibition of GSK3-beta by liquid scintillation counting
Chain of Glycogen synthase kinase-3 beta (P49841 whole entry): as the sequence (Q9WV60 whole entry, looked up) above, with P390T, A392T, T400A, A402T counted along it
How it was run: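 GSK-3β enzyme incubated with test compound at various concentrations, GS-1 peptide substrate (15 mM as printed), 15 μM ATP plus 0.2 μCi [γ-32P]ATP, in 50 mM Tris pH 7.5, 10 mM MgCl2, 1 mM EGTA, 1 mM EDTA; 20 min at 37 °C. Aliquots spotted on P81 phosphocellulose, washed in 1% phosphoric acid, counted by liquid scintillation.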

| SMILES | inhibition [1] [%] | inhibition [2] [%] | inhibition [3] [%] | inhibition [4] [%] | inhibition [5] [%] | inhibition [6] [%] | inhibition [7] [%] | inhibition [8] [%] | inhibition [9] [%] | inhibition [10] [%] | inhibition [11] [%] | inhibition [12] [%] | inhibition [13] [%] | inhibition [14] [%] | inhibition [15] [%] | inhibition [16] [%] | inhibition [17] [%] | Activity [18] | IC50 [19] [nM] |
| --- | --- | --- | --- | --- | --- | --- | --- | --- | --- | --- | --- | --- | --- | --- | --- | --- | --- | --- | --- |
| O=C(CCl)c1cscc1Cl | < 10 | 31 | < 10 | < 10 | < 10 | < 10 | 24 | < 10 | < 10 | < 10 | < 10 | < 10 | 16 | < 10 | < 10 | < 10 | 13 | Active | – |
| O=C(CCl)c1scc(Br)c1Br | < 10 | 20 | < 10 | 12 | < 10 | < 10 | – | < 10 | < 10 | < 10 | < 10 | < 10 | < 10 | < 10 | < 10 | 11 | < 10 | – | – |
| O=C(CCl)c1cc(Cl)sc1Cl | 17 | 41 | < 10 | < 10 | < 10 | < 10 | 12 | < 10 | 12 | < 10 | < 10 | < 10 | < 10 | 10 | < 10 | < 10 | < 10 | – | – |
| O=C(CBr)c1cc(Br)c(Br)s1 | < 10 | < 10 | < 10 | < 10 | < 10 | < 10 | 76 | < 10 | < 10 | < 10 | < 10 | 12 | < 10 | < 10 | < 10 | < 10 | < 10 | – | 1000 |
| Cc1sc(C(=O)CCl)cc1C(=O)CCl | < 10 | 17 | < 10 | < 10 | < 10 | < 10 | 54 | < 10 | < 10 | < 10 | < 10 | 12 | < 10 | < 10 | 25 | < 10 | < 10 | – | – |
| CC(=O)c1csc(C(=O)CCl)c1 | < 10 | < 10 | < 10 | < 10 | 12 | < 10 | 22 | < 10 | < 10 | 17 | < 10 | < 10 | < 10 | < 10 | < 10 | < 10 | < 10 | – | – |
| O=C(CCl)c1ccc(Br)s1 | < 10 | < 10 | < 10 | < 10 | < 10 | < 10 | 19 | < 10 | < 10 | < 10 | < 10 | < 10 | < 10 | 16 | < 10 | < 10 | < 10 | Active | – |
| O=C(CBr)c1scc(Br)c1Br | < 10 | < 10 | < 10 | < 10 | < 10 | < 10 | 66 | < 10 | < 10 | 22 | < 10 | < 10 | < 10 | < 10 | 17 | < 10 | < 10 | – | 1000 |
